Values after ≈ are worked out from the molar mass of the structure shown.
Assays:
[1] = tested on: Aspergillus fumigatus; assay: Antimicrobial activity against Aspergillus fumigatus 7544 after 48 hrs by serial dilution method; assay type: functional; conditions: Aspergillus fumigatus, 7544, 48 h
Method in brief: (§1)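 Broth serial dilution MIC in 96-well plates following NCCLS/CLSI methods. Compounds were dissolved in DMSO and serially diluted in growth medium, with incubation at 35 °C. […] C. parapsilosis 22019 served as the quality-control strain in each assay.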

[2] = tested on: Candida albicans; assay: Antimicrobial activity against fluconazole-resistant Candida albicans J18 after 24 hrs by serial dilution method; assay type: functional; conditions: J18, 24 h
Method in brief: (§2)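 Broth serial-dilution MIC in 96-well plates following NCCLS guidance. Compounds were dissolved in DMSO and serially diluted in growth medium. Clinical isolates came from a hospital collection. […] C. parapsilosis ATCC 22019 served as the quality-control strain in each assay.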

[3] = tested on: Candida albicans; assay: Antimicrobial activity against Candida albicans SC5314 after 24 hrs by serial dilution method; assay type: functional; conditions: SC5314, 24 h; method in brief: as §1
[4] = tested on: Candida albicans; assay: Ratio of fluconazole MIC to compound MIC for fluconazole-resistant Candida albicans 100 after 24 hrs by serial dilution method; assay type: functional
[5] = tested on: Candida albicans; assay: Antimicrobial activity against fluconazole-resistant Candida albicans 100 after 24 hrs by serial dilution method; assay type: functional; conditions: Candida albicans, 100, 24 h; method in brief: as §2
[6] = tested on: Candida albicans; assay: Antimicrobial activity against Candida albicans Y0109 after 24 hrs by serial dilution method; assay type: functional; conditions: Y0109, 24 h; method in brief: as §1
[7] = tested on: Candida albicans; assay: Ratio of fluconazole MIC to compound MIC for fluconazole-resistant Candida albicans 103 after 24 hrs by serial dilution method; assay type: functional
[8] = tested on: Nakaseomyces glabratus; assay: Antimicrobial activity against Candida glabrata 537 after 24 hrs by serial dilution method; assay type: functional; conditions: Nakaseomyces glabratus, 537, 24 h; method in brief: as §1
[9] = tested on: Cryptococcus neoformans; assay: Antimicrobial activity against Cryptococcus neoformans 32609 after 72 hrs by serial dilution method; assay type: functional; conditions: Cryptococcus neoformans, 32609, 72 h; method in brief: as §1
[10] = tested on: Candida albicans; assay: Antimicrobial activity against fluconazole-resistant Candida albicans 103 after 24 hrs by serial dilution method; assay type: functional; conditions: Candida albicans, 103, 24 h; method in brief: as §2
[11] = tested on: Candida albicans; assay: Antimicrobial activity against fluconazole-resistant Candida albicans J38 after 24 hrs by serial dilution method; assay type: functional; conditions: J38, 24 h; method in brief: as §2
[12] = tested on: Candida albicans; assay: Antimicrobial activity against fluconazole-resistant Candida albicans J28 after 24 hrs by serial dilution method; assay type: functional; conditions: J28, 24 h; method in brief: as §2
[13] = tested on: Candida albicans; assay: Ratio of fluconazole MIC to compound MIC for fluconazole-resistant Candida albicans J18 after 24 hrs by serial dilution method; assay type: functional
[14] = tested on: Candida parapsilosis; assay: Antimicrobial activity against Candida parapsilosis 22019 after 24 hrs by serial dilution method; assay type: functional; conditions: Lodderomyces parapsilosis, 22019, 24 h; method in brief: as §1
[15] = Aqueous solubility of the compound in hydrochloric acid solution at pH 1.2; assay type: physicochemical
Method in brief: (§3)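 Excess solid was stirred for 3 h in pH 1.2 hydrochloric acid or pH 7.4 phosphate buffer, then filtered through 0.45 μm. Absorbance at the UV maximum was compared with a methanol standard, C′ = A′C/A, with values reported in mg/mL. Determined at 30 °C; mean ± SD, n = 3.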

[16] = Aqueous solubility of the compound in phosphate buffer at pH 7.4; assay type: physicochemical; method in brief: as §3

Row | SMILES | MIC [1] [µg/mL] | MIC [2] [µg/mL] | MIC [3] [µg/mL] | Ratio [4] | MIC [5] [µg/mL] | MIC [6] [µg/mL] | Ratio [7] | MIC [8] [µg/mL] | MIC [9] [µg/mL] | MIC [10] [µg/mL] | MIC [11] [µg/mL] | MIC [12] [µg/mL] | Ratio [13] | MIC [14] [µg/mL] | solubility [15] [µg/mL] | solubility [16] [µg/mL]
1 | C[C@@H](N1CCn2nnc(Br)c2C1)[C@](O)(Cn1cncn1)c1ccc(F)cc1F | 8 (≈ 17.6 µM) | > 32 | ≤ 0.0312 | 16 | > 32 | 0.0625 (≈ 0.138 µM) | 16 | 0.25 (≈ 0.55 µM) | ≤ 0.0625 | > 32 | 0.25 (≈ 0.55 µM) | 2 (≈ 4.4 µM) | 16 | 0.125 (≈ 0.275 µM) |  | 
2 | C[C@@H](N1CCn2nc(-c3cccnc3)nc2C1)[C@](O)(Cn1cncn1)c1ccc(F)cc1F | 32 (≈ 70.7 µM) |  | 0.0312 (≈ 0.0691 µM) |  |  | 0.0312 (≈ 0.0691 µM) |  | 0.0312 (≈ 0.0691 µM) | 0.0312 (≈ 0.0691 µM) |  |  |  |  | 0.0312 (≈ 0.0691 µM) | 5900 (≈ 13000 µM) | 1820 (≈ 4010 µM)
3 | C[C@@H](N1CCc2nc(-c3ccccc3)sc2C1)[C@](O)(Cn1cncn1)c1ccc(F)cc1F | 16 (≈ 34.2 µM) |  | 0.5 (≈ 1.07 µM) |  |  | 0.5 (≈ 1.07 µM) |  | 0.5 (≈ 1.07 µM) | 0.125 (≈ 0.267 µM) |  |  |  |  | 0.5 (≈ 1.07 µM) | 1250 (≈ 2670 µM) | 130 (≈ 278 µM)
4 | C[C@@H](N1CCc2nc(-c3cccnc3)sc2C1)[C@](O)(Cn1cncn1)c1ccc(F)cc1F | 2 (≈ 4.27 µM) |  | 0.0312 (≈ 0.0667 µM) |  |  | 0.0312 (≈ 0.0667 µM) |  | 0.125 (≈ 0.267 µM) | 0.0625 (≈ 0.133 µM) |  |  |  |  | 0.125 (≈ 0.267 µM) | 10100 (≈ 21500 µM) | 2360 (≈ 5040 µM)
5 | C[C@@H](N1CCc2nc(-c3cncnc3)sc2C1)[C@](O)(Cn1cncn1)c1ccc(F)cc1F | 1 (≈ 2.13 µM) | > 16 | 0.0156 (≈ 0.0332 µM) |  | > 16 | 0.0156 (≈ 0.0332 µM) |  | 0.0625 (≈ 0.133 µM) | 0.0625 (≈ 0.133 µM) | 8 (≈ 17 µM) | ≤ 0.0312 | 0.0625 (≈ 0.133 µM) |  | 0.0625 (≈ 0.133 µM) | 14700 (≈ 31300 µM) | 3090 (≈ 6590 µM)
6 | C[C@@H](N1CCc2sc(-c3ccc(C(F)(F)F)cc3)cc2C1)[C@](O)(Cn1cncn1)c1ccc(F)cc1F | 32 (≈ 59.9 µM) |  | 4 (≈ 7.48 µM) |  |  | 8 (≈ 15 µM) |  | 16 (≈ 29.9 µM) | 8 (≈ 15 µM) |  |  |  |  | 16 (≈ 29.9 µM) |  | 
7 | C[C@@H](N1CCc2sc(-c3ccc(Cl)cc3)cc2C1)[C@](O)(Cn1cncn1)c1ccc(F)cc1F | 32 (≈ 63.9 µM) |  | 4 (≈ 7.98 µM) |  |  | 8 (≈ 16 µM) |  | 16 (≈ 31.9 µM) | 8 (≈ 16 µM) |  |  |  |  | 16 (≈ 31.9 µM) |  | 
8 | Cc1ccc(-c2cc3c(s2)CCN([C@H](C)[C@](O)(Cn2cncn2)c2ccc(F)cc2F)C3)cc1 | 8 (≈ 16.6 µM) |  | 1 (≈ 2.08 µM) |  |  | 2 (≈ 4.16 µM) |  | 4 (≈ 8.32 µM) | 4 (≈ 8.32 µM) |  |  |  |  | 4 (≈ 8.32 µM) |  | 
9 | C[C@@H](N1CCc2sc(-c3ccc(C#N)cc3)cc2C1)[C@](O)(Cn1cncn1)c1ccc(F)cc1F | 64 (≈ 130 µM) |  | 2 (≈ 4.07 µM) |  |  | 8 (≈ 16.3 µM) |  | 8 (≈ 16.3 µM) | 4 (≈ 8.14 µM) |  |  |  |  | 8 (≈ 16.3 µM) |  | 
10 | Cc1cccc(-c2cc3c(s2)CCN([C@H](C)[C@](O)(Cn2cncn2)c2ccc(F)cc2F)C3)c1 | 16 (≈ 33.3 µM) |  | 1 (≈ 2.08 µM) |  |  | 2 (≈ 4.16 µM) |  | 4 (≈ 8.32 µM) | 4 (≈ 8.32 µM) |  |  |  |  | 2 (≈ 4.16 µM) |  | 
11 | C[C@@H](N1CCc2sc(-c3cccc(F)c3)cc2C1)[C@](O)(Cn1cncn1)c1ccc(F)cc1F | 8 (≈ 16.5 µM) |  | 1 (≈ 2.06 µM) |  |  | 2 (≈ 4.13 µM) |  | 1 (≈ 2.06 µM) | 1 (≈ 2.06 µM) |  |  |  |  | 4 (≈ 8.26 µM) |  | 
12 | C[C@@H](N1CCc2sc(-c3cccc(C#N)c3)cc2C1)[C@](O)(Cn1cncn1)c1ccc(F)cc1F | 64 (≈ 130 µM) |  | 2 (≈ 4.07 µM) |  |  | 4 (≈ 8.14 µM) |  | 8 (≈ 16.3 µM) | 2 (≈ 4.07 µM) |  |  |  |  | 4 (≈ 8.14 µM) |  | 
13 | C[C@@H](N1CCc2sc(-c3cccc(Cl)c3)cc2C1)[C@](O)(Cn1cncn1)c1ccc(F)cc1F | > 64 |  | 2 (≈ 3.99 µM) |  |  | 2 (≈ 3.99 µM) |  | 8 (≈ 16 µM) | 4 (≈ 7.98 µM) |  |  |  |  | 4 (≈ 7.98 µM) |  | 
14 | C[C@@H](N1CCc2sc(-c3cccc(C(F)(F)F)c3)cc2C1)[C@](O)(Cn1cncn1)c1ccc(F)cc1F | 32 (≈ 59.9 µM) |  | 1 (≈ 1.87 µM) |  |  | 0.5 (≈ 0.935 µM) |  | 1 (≈ 1.87 µM) | 0.5 (≈ 0.935 µM) |  |  |  |  | 2 (≈ 3.74 µM) |  | 
15 | C[C@@H](N1CCc2sc(-c3cncnc3)cc2C1)[C@](O)(Cn1cncn1)c1ccc(F)cc1F | > 32 |  | 2 (≈ 4.27 µM) |  |  | 4 (≈ 8.54 µM) |  | 8 (≈ 17.1 µM) | 4 (≈ 8.54 µM) |  |  |  |  | 4 (≈ 8.54 µM) |  | 
16 | C[C@@H](N1CCc2sc(-c3ccc(C#N)nc3)cc2C1)[C@](O)(Cn1cncn1)c1ccc(F)cc1F | 32 (≈ 65 µM) |  | 1 (≈ 2.03 µM) |  |  | 4 (≈ 8.12 µM) |  | 2 (≈ 4.06 µM) | 1 (≈ 2.03 µM) |  |  |  |  | 2 (≈ 4.06 µM) |  | 

Reference: ChEMBL document CHEMBL3259614, “Design, synthesis, and structure-activity relationship studies of novel fused heterocycles-linked triazoles with good activity and water solubility” (J Med Chem, 2014)
